Results as given in ChEMBL document CHEMBL3734708, “Synthesis, cytotoxicity and antiviral evaluation of new series of imidazo[4,5-g]quinoline and pyrido[2,3-g]quinoxalinone derivatives” (Eur J Med Chem, 2015).

Experiments:
Yellow fever virus = assay: Antiviral activity against YFV 17-D vaccine (Stamaril Pasteur J07B01) infected in BHK21 cells assessed as protection against virus-induced cytopathic effect after 3 or 4 days by MTT assay; format: functional, organism-based; conditions: BHK-21
Outline: (§1)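 BHK-21 (YFV, Reo-1) or MDBK (BVDV) cells seeded at 5 × 10^4 or 3 × 10^4 cells/well and grown overnight to confluence. Monolayers infected at m.o.i. 0.01 in maintenance medium (MEM-Earle, 0.5% inactivated FBS). Serial compound dilutions added 2 h after infection; 37 °C for 3-4 days. Viability read by MTT. EC50 by linear regression versus untreated controls; mean of three determinations.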

Vaccinia virus = assay: Antiviral activity against VV Elstree ATCC VR-1549 infected in african green monkey Vero-76 cells after 3 days by plaque reduction assay; format: functional, organism-based; conditions: Orthopoxvirus vaccinia, Elstree ATCC VR-1549, Vero 76, 72 h
[1] = Cytotoxicity against human MT4 cells assessed as reduction in cell proliferation after 96 hrs by MTT assay; format: cell-based
Outline: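 MT-4 cells in exponential growth seeded at 1 × 10^5 cells/mL in RPMI-1640 with 10% FBS and penicillin/streptomycin. Cultured with serial compound dilutions at 37 °C, 5% CO2. MTT viability after 96 h. CC50 by linear regression against untreated controls. Mean of three independent determinations.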

Hepatitis C virus = assay: Antiviral activity against Hepatitis C virus genotype 1b replicon infected in human GS4.1 cells assessed as protection against virus-induced cytopathic effect after […] by ELISA; format: functional, organism-based, Hepacivirus hominis
Outline: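 Huh-7 cells carrying the genotype 1b replicon (GS4.1) seeded at 7.5 × 10^3 cells/well in twofold serial compound dilutions (top 75 µM). Replicon-free Huh-7 served as negative control. 72 h at 37 °C. Fixed in acetone-methanol; NS4A ELISA with mouse monoclonal A-236, peroxidase anti-mouse IgG and phenylenediamine; absorbance at 492 nm. EC50 by four-parameter sigmoidal regression of % inhibition.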

[2] = tested on: Bovine viral diarrhea virus 1; assay: Antiviral activity against BVDV NADL ATCC VR-534 infected in MDBK cells assessed as protection against virus-induced cytopathic effect after 3 or 4 days by MTT assay; format: functional, organism-based; conditions: Bovine viral diarrhea virus isolates and strains, NADL ATCC VR-534, MDBK; outline: as §1
[3] = Cytotoxicity against african green monkey Vero 76 cells assessed as reduction in cell viability after 48 to 96 hrs by MTT assay; format: cell-based; conditions: chlorocebus sabaeus
Outline: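 Vero-76 cells plated at 4 × 10^5 cells/mL in D-MEM with L-glutamine, kanamycin and 10% FBS. Incubated with serial dilutions of test compounds at 37 °C, 5% CO2 for 48-96 h. Viability by MTT. CC50 by linear regression relative to untreated cells. Mean of three independent runs.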

[4] = tested on: Mammalian orthoreovirus 1; assay: Antiviral activity against Reovirus 1 ATCC VR- 214 infected in BHK21 cells assessed as protection against virus-induced cytopathic effect after 3 or 4 days by MTT assay; format: functional, cell-based; conditions: Mammalian orthoreovirus 1, ATCC VR- 214, BHK-21; outline: as §1
[5] = Cytotoxicity against MDBK cells assessed as reduction in cell viability after 72 hrs by MTT assay; format: cell-based, Bos taurus; conditions: cattle
Outline: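 MDBK cells seeded at 6 × 10^5 cells/mL in MEM-E with L-glutamine, 1 mM sodium pyruvate, kanamycin and 10% horse serum. Mock-infected cultures held with serial compound dilutions at 37 °C, 5% CO2. MTT viability read after 72 h. 50% cytotoxic concentration from linear regression as % of untreated controls. Three independent determinations.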

[6] = tested on: Human immunodeficiency virus 1; assay: Antiviral activity against HIV-1 3B infected in human MT4 cells assessed as protection against virus-induced cytopathic effect after 4 days by MTT assay; format: functional, organism-based; conditions: Human immunodeficiency virus 1, 3B, MT4, 96 h
Outline: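 MT-4 cells (1 × 10^4/well in RPMI) with or without serial compound dilutions, infected with HIV-1 at 100 CCID50 (m.o.i. 0.01). After 4 days at 37 °C, protection from cytopathogenicity read by MTT. EC50 by linear regression versus untreated controls; mean of three independent determinations.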

[7] = tested on: Respiratory syncytial virus; assay: Antiviral activity against RSVA2 ATCC VR-1540 infected in african green monkey Vero-76 cells after 5 days by plaque reduction assay; format: functional, organism-based; conditions: human respiratory syncytial virus, A2 ATCC VR-1540, Vero 76, 120 h
Coxsackievirus B5 = assay: Antiviral activity against CVB-5 virus Faulkner ATCC VR-185 infected in african green monkey Vero-76 cells after 3 days by plaque reduction assay; format: functional, organism-based; conditions: Enterovirus B, Faulkner ATCC VR-185, Vero 76, 72 h
[8] = Cytotoxicity against BHK21 cells assessed as reduction in cell viability after 72 hrs by MTT assay; format: cell-based, Mesocricetus auratus, BHK-21; conditions: hamster
Outline: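 BHK cells seeded at 1 × 10^6 cells/mL in MEM-E with L-glutamine, 1 mM sodium pyruvate, kanamycin and 10% FBS. Mock-infected cells exposed to serial dilutions of compound at 37 °C, 5% CO2, run in parallel with the antiviral assays. Viability by MTT at 72 h. CC50 by linear regression vs untreated controls. Mean of three independent determinations.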

[9] = Selectivity index, ratio of CC50 for human GS4.1 cells to EC50 for Hepatitis C virus genotype 1b replicon infected in human GS4.1 cells; format: toxicity, cell-based; conditions: read-out: Ratio CC50/EC50
Outline: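 Replicon GS4.1 cells 7.5 × 10^3/well with twofold dilutions (top 75 µM), 72 h at 37 °C. Replication measured by NS4A ELISA (anti-NS4A A-236, peroxidase conjugate, phenylenediamine, A492), with EC50 by four-parameter sigmoidal fit. CC50 from CellTiter 96 AQueous One in the same cells. Index taken as CC50/EC50.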

[10] = tested on: Human poliovirus 1 strain Sabin; assay: Antiviral activity against Human poliovirus 1 strain Sabin 1 virus infected in african green monkey Vero-76 cells after 2 days by plaque reduction assay; format: functional, organism-based; conditions: Enterovirus C, 1, Vero 76, 48 h
[11] = tested on: Vesicular stomatitis virus; assay: Antiviral activity against VSV Indiana ATCC VR-158 infected in african green monkey Vero-76 cells after 2 days by plaque reduction assay; format: functional, organism-based; conditions: Indiana ATCC VR-158, Vero 76, 48 h
Human alphaherpesvirus 1 = assay: Antiviral activity against HSV-1 KOS ATCC VR- 1493 infected in african green monkey Vero-76 cells after 3 days by plaque reduction assay; format: functional, organism-based; conditions: Human alphaherpesvirus 1, KOS ATCC VR1493, Vero 76, 72 h
[12] = Selectivity index, ratio of CC50 for MDBK cells to EC50 for BVDV infected in MDBK cells
[13] = Cytotoxicity against human GS4.1 cells assessed as reduction in cell viability after 72 hrs by Cell Titer 96 aqueous one solution cell proliferation assay; format: cell-based
Outline: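 GS4.1 cells (Huh-7 carrying an HCV genotype 1b replicon, grown with 0.5 mg/mL G418) seeded at 7.5 × 10^3 cells/well with twofold serial dilutions, top 75 µM. Incubated 72 h at 37 °C, 5% CO2. Viability by CellTiter 96 AQueous One. CC50 from % cytotoxicity vs concentration.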

[14] = Inhibition of BVDV RNA-dependent RNA polymerase pre-incubated for preincubated for 30 mins before GTP addition and measured after 120 mins by fluorescence based microplate reader assay; design: species or system Bovine viral diarrhea virus 1
Outline: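 His-tagged BVDV NS5BΔ24 (C-terminal 24 residues deleted) from E. coli, Ni-NTA purified, 500 ng/reaction. Assay uses poly(rC) 10 µg/mL template, oligo(rG)12 0.1 µg/mL primer and 80 µM GTP. Buffer is 20 mM Tris pH 7.0, 5 mM MgCl2, 25 mM NaCl, 1 mM DTT, 5% DMSO. Threefold compound dilutions, 30 min RT preincubation, 120 min at 37 °C, EDTA stop. Product read by PicoGreen fluorescence (ex 480/em 520), as % residual activity.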

Row | SMILES | EC50 (Yellow fever virus) | EC50 (Vaccinia virus) | CC50 at 96 h [1] | EC50 (Hepatitis C virus) | EC50 [2] | CC50 [3] | EC50 [4] | CC50 at 72 h [5] | EC50 [6] | EC50 [7] | EC50 (Coxsackievirus B5) | CC50 at 72 h [8] | selectivity ratio [9] | EC50 [10] | EC50 [11] | EC50 (Human alphaherpesvirus 1) | Ratio CC50/EC50 [12] | CC50 at 72 h [13] | IC50 [14]
1 | O=c1[nH]c2cc3cccnc3c(Cl)c2nc1-c1ccccc1 | > 100 µM | > 100 µM | 61 µM | > 11 µM | 5 µM | > 100 µM | > 100 µM | > 100 µM | > 61 µM | > 100 µM | > 100 µM | > 100 µM | 1 | > 100 µM | > 100 µM | > 100 µM | >20 | – | –
2 | O=c1[nH]c2cc3cccnc3c(Cl)c2nc1-c1cccs1 | > 100 µM | > 100 µM | > 100 µM | 7.5 µM | 6 µM | > 100 µM | > 100 µM | > 100 µM | > 100 µM | > 100 µM | > 100 µM | > 100 µM | 3 | > 100 µM | > 100 µM | > 100 µM | >16 | 21 µM | –
3 | COc1nc2cc3cccnc3c(Cl)c2nc1-c1cccs1 | > 100 µM | > 100 µM | > 100 µM | – | 1.3 µM | > 100 µM | > 100 µM | > 100 µM | > 100 µM | > 100 µM | > 100 µM | > 100 µM | – | > 100 µM | > 100 µM | > 100 µM | – | – | 0.64 µM
4 | O=c1[nH]c2cc3cccnc3c(Cl)c2nc1Cc1ccccc1 | > 100 µM | > 88 µM | – | > 65 µM | 2.6 µM | 88 µM | > 100 µM | > 100 µM | > 15 µM | > 88 µM | > 88 µM | > 100 µM | 1 | > 88 µM | > 88 µM | > 88 µM | >34 | – | –
5 | COc1nc2cc3cccnc3c(Cl)c2nc1C(C)C | > 100 µM | > 100 µM | > 100 µM | – | > 100 µM | > 100 µM | > 100 µM | > 100 µM | > 100 µM | > 100 µM | > 100 µM | > 100 µM | – | > 100 µM | > 100 µM | > 100 µM | – | – | –
6 | c1csc(-c2nc3cc4cccnc4cc3n2C2CCCCC2)c1 | > 45 µM | > 15 µM | 18 µM | – | 65 µM | 15 µM | > 45 µM | > 100 µM | > 18 µM | > 15 µM | > 15 µM | 45 µM | – | > 15 µM | > 15 µM | > 15 µM | – | – | –
7 | O=c1c(Cc2ccccc2)nc2cc3cccnc3c(Cl)c2n1C1CCCCC1 | > 20 µM | > 20 µM | 34 µM | – | 5 µM | 20 µM | > 20 µM | > 100 µM | > 34 µM | > 20 µM | > 20 µM | 20 µM | – | > 20 µM | > 20 µM | > 20 µM | – | – | –
8 | c1ccc(-c2nc3cc4cccnc4cc3n2C2CCCCC2)cc1 | > 100 µM | > 35 µM | 50 µM | – | 29 µM | 35 µM | 67 µM | > 100 µM | > 50 µM | > 35 µM | > 35 µM | > 100 µM | – | > 35 µM | > 35 µM | > 35 µM | – | – | –
9 | Cn1c(=O)c(Cc2ccccc2)nc2c(Cl)c3ncccc3cc21 | > 100 µM | > 100 µM | > 100 µM | – | 10 µM | > 100 µM | > 100 µM | > 100 µM | > 100 µM | > 100 µM | > 100 µM | > 100 µM | – | > 100 µM | > 100 µM | > 100 µM | – | – | –
10 | COc1nc2cc3cccnc3c(Cl)c2nc1-c1ccccc1 | > 100 µM | > 100 µM | > 100 µM | – | 4 µM | > 100 µM | 21 µM | > 100 µM | > 100 µM | 9 µM | > 100 µM | > 100 µM | – | 73 µM | > 100 µM | > 100 µM | – | – | –
11 | CC(C)c1nc2c(Cl)c3ncccc3cc2n(C)c1=O | > 100 µM | > 100 µM | > 100 µM | – | > 100 µM | > 100 µM | > 100 µM | > 100 µM | > 100 µM | > 100 µM | > 100 µM | > 100 µM | – | > 100 µM | > 100 µM | > 100 µM | – | – | –
12 | N#CCn1c(=O)c(-c2ccccc2)nc2c(Cl)c3ncccc3cc21 | > 100 µM | > 90 µM | > 100 µM | – | > 100 µM | 90 µM | > 100 µM | > 100 µM | > 100 µM | > 90 µM | > 90 µM | > 100 µM | – | > 90 µM | > 90 µM | > 90 µM | – | – | –
